Compound activity: PubChem BioAssay, Broad Institute
The list is not random: actives were taken first. Their share in the collection is about 1.7%.
CSC inhib – cancer stem cell inhibition | cancer stem cell-like cells viability, luminescence | inhibition, % at 7.5 µM | 300,000 compounds, 1.1% hits; in the data active means inhibition above about 75%; tested in HMLE shEcad cells
Rtt109 Vps75 – inhibitors of Candida albicans Rtt109/Vps75 histone acetyltransferase; inhibition, % at 34.9 µM; 330,000 compounds, 0.16% hits; Q5AAJ8; purified Rtt109/Vps75, ThioGlo CoA-SH fluorescence, 4 h;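 active means inhibition of at least 50% in every replicate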
Target sequence (Q5AAJ8 whole entry, looked up): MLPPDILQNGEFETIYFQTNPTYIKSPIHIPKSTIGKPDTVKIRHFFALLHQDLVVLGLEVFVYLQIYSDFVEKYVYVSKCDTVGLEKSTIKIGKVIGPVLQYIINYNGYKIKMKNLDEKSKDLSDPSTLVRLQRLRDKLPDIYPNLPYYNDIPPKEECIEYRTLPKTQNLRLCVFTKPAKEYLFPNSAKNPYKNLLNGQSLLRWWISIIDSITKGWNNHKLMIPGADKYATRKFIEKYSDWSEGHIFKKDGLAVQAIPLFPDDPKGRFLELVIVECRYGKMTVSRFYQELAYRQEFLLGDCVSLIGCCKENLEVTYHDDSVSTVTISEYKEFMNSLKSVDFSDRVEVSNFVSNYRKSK
SKKanGAS inh – blocks kanamycin growth of S. pyogenes SKKanGAS strain. AID 1662. 300,000 compounds, 1.3% hits. inhibition, % at 7.5 µM. BacTiter-Glo, 6 h;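 active means mean replicate score, as percent of positive control median, at least 50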;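 further: strain carries kanamycin resistance gene driven by streptokinase promoter and grows in 40 µg/ml kanamycin; loss of luminescence reflects streptokinase promoter inhibition or plain growth inhibition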
PfHsp90 set2 – growth inhibition of yeast expressing Plasmodium Hsp90; S. cerevisiae expressing PfHsp90, BacTiter-Glo ATP, 48 h; yeast lacking PDR1 and PDR3 efflux regulators; inhibition, % at 9.4 µM; 310,000 compounds, 0.32% hits;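 active means every replicate shows inhibition above about 80%, whatever the replicate mean, limit read from the data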
FN deposition inh – fibronectin deposition inhibition | AH1F fibroblasts, Alexa488-fibronectin deposition fluorescence, overnight | inhibition, % at 12.6 µM | 350,000 compounds, 0.086% hits;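 active means mean inhibition across replicates of 30% or more, regardless of how many single replicates reach that level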
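Material: AH1F fibroblast monolayer depositing Alexa488-labelled fibronectin into matrix / Amount: 10000 AH1F cells per well / Signal: fluorescence 485/525 nm / Medium: DMEM, 2% serum / Compound: single dose, pinned / Incubation: 1 h cell adhesion before compound, then overnight fibronectin incubation / Reagent: Alexa488-FN, 24 nM final / Read-out: inhibition of fibronectin deposition signal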
PglD DTNB – blocks C. jejuni PglD acetyltransferase activity; purified PglD enzyme, DTNB colorimetric CoA detection; inhibition, % at 12.5 µM; 360,000 compounds, 0.098% hits; AID 602405; in the data active means inhibition above about 16%, passing the limit was not always enough
A number is an active result; . = inactive; ? = inconclusive; / = no result shown.

SMILES | CSC inhib | Rtt109 Vps75 | SKKanGAS inh | PfHsp90 set2 | FN deposition inh | PglD DTNB
COc1ccc(C)cc1Nc1n[n+](-c2ccccc2)c(-c2c(OC)ccc3ccccc23)s1 | 86.8 | . | / | . | . | .
C[C@@H]1CN([C@H](C)CO)C(=O)Cc2cc(NC(=O)Cn3cnnn3)ccc2O[C@H]1CN(C)C(=O)Nc1ccc(C(F)(F)F)cc1 | / | / | / | / | . | .
CC1=NN(c2nc3ccccc3[nH]2)C(=O)/C1=C/N(C)C | 91 | . | / | 81 | / | /
CCS(=O)(=O)c1ncc(Cl)c(C(=O)Nc2ccc(S(=O)(=O)N3CCCC(C)C3)cc2)n1 (stereo not drawn) | 118 | . | . | . | . | .
CNC[C@H]1Oc2ccc(NC(=O)Nc3ccc(C(F)(F)F)cc3)cc2C(=O)N([C@H](C)CO)C[C@H]1C | / | / | / | / | / | .
COc1ccc(N2C(S)=C(C#N)C(=O)NC2c2ccco2)cc1 (stereo not drawn) | . | 63 | . | . | . | /
O=C(N/N=C/c1cc(Br)cc(Br)c1O)c1cccc(S(=O)(=O)N2CCOCC2)c1 | . | / | 107 | . | . | /
C[C@H]1CN([C@@H](C)CO)C(=O)Cc2cc(NS(=O)(=O)c3cn(C)cn3)ccc2O[C@@H]1CN(C)CC1CC1 | / | / | / | / | . | .
C[C@H](CO)N1C[C@H](C)[C@@H](CN(C)C(=O)Nc2ccc(C(F)(F)F)cc2)Oc2ccc(NC(=O)Cn3cnnn3)cc2CC1=O | / | / | / | / | . | 18
Cc1cc(C(=O)N/N=C/c2ccc(-c3ccc([N+](=O)[O-])cc3C)o2)n[nH]1 | . | . | . | . | . | .
O=C(CSc1ncnc2nc[nH]c12)c1ccc(Cl)cc1 | 102 | . | . | . | . | .
O=c1/c(=C\c2cccc(O)c2)sc2nc(-c3ccccc3)c(-c3ccccc3)n12 | 91 | . | 70 | . | . | /
O=C(O)C(NS(=O)(=O)c1ccc(F)cc1)c1ccccc1 (stereo not drawn) | . | / | . | . | / | /
O=C(C[C@H]1C=C[C@@H](NC(=O)CC2CC2)[C@@H](CO)O1)NCc1ccc(-c2ccccc2)cc1 | / | / | / | / | . | /
CC(C)NC(=O)N1[C@H](CO)[C@@H](c2ccccc2)C12CN(Cc1cc(F)cc(F)c1)C2 | / | / | / | / | . | /
C[C@@H]1CCCCO[C@H](CN(C)C(=O)Nc2ccc3c(c2)OCO3)[C@H](C)CN([C@H](C)CO)C(=O)c2cc(NC(=O)NC3CCCCC3)ccc2O1 | / | / | / | / | / | .
NS(=O)(=O)c1ccc(NC(=O)/C=C/c2cn(-c3ccccc3)nc2-c2cccc(Cl)c2)cc1 | . | . | . | / | . | /
COC(=O)c1sc(NC(=O)c2cc(-c3ccccc3)nc3ccccc23)c(C#N)c1C | . | . | . | / | / | .
Cc1ccc(S(=O)(=O)Nc2cccc3c2O[C@@H](CN(C)C(=O)Nc2ccccc2)[C@H](C)CN([C@H](C)CO)C3=O)cc1 | / | / | / | / | / | .
O=C(N[C@H]1CC[C@H](CC(=O)N2CCC(Cc3ccccc3)CC2)O[C@H]1CO)c1cnccn1 | / | / | / | / | . | .
C[C@H](CO)N1C[C@H](C)[C@H](CN(C)C(=O)Nc2ccccc2)Oc2c(NC(=O)NC3CCCCC3)cccc2C1=O | / | / | / | / | / | .
COc1ccc(-c2cc3nc[nH]c(=O)c3s2)cc1 | . | . | 56 | . | . | .
CCCCN(C/C=C/c1ccccc1OC)Cc1ccccc1 | . | 64 | . | . | . | .
C[C@@H]1CN([C@H](C)CO)C(=O)c2cc(-c3cccc(C#N)c3)cnc2O[C@@H]1CN(C)C(=O)C1CCC1 | / | / | / | / | / | .
FC(F)(F)c1cccc(Sc2cc(C(F)(F)F)nc(-c3ccccn3)n2)c1 | . | . | . | . | . | .
SMILES | CSC inhib | Rtt109 Vps75 | SKKanGAS inh | PfHsp90 set2 | FN deposition inh | PglD DTNB
Nc1nc(CN2CCN(c3ccc(F)cc3)CC2)nc(N2CCCc3ccccc32)n1 | . | / | 84.4 | / | . | .
O=C(/C=C/c1cn(-c2ccccc2)nc1-c1ccccc1)Nc1ccc(C(=O)O)cc1 | . | . | 49.9 | . | . | .
O=C1S/C(=C/c2ccc(N3CCOCC3)o2)C(=O)N1Cc1c(F)cccc1Cl | . | . | . | 95.1 | . | .
COC(=O)C1C(=O)C2=C(CC1C)NC(=O)CC2c1ccccc1 (stereo not drawn) | . | . | . | / | / | .
CNC[C@@H]1Oc2ccc(N(C)C)cc2C(=O)N(C)C[C@H]1C | / | / | / | / | . | /
COc1ccc(S(=O)(=O)Nc2ccc3c(c2)C(=O)N([C@@H](C)CO)C[C@@H](C)[C@H](CN(C)C(=O)Nc2ccc(F)cc2)O3)cc1 | / | / | / | / | / | .
CCn1c2ccccc2c2cc(NC(=O)N3CCOCC3)ccc21 | . | . | . | . | / | .
C[C@H](CO)N1C[C@H](C)[C@@H](CN(C)S(=O)(=O)c2ccc(-c3ccccc3)cc2)OCc2cnnn2CCCC1=O | / | / | / | / | . | .
c1ccc(CNc2nc(-c3cccnc3)nc3ccccc23)cc1 | . | . | . | . | . | .
COc1ccccc1C1C2=C(N=c3s/c(=C/c4cccc(OCC(=O)O)c4)c(=O)n31)c1ccccc1CC2 (stereo not drawn) | . | ? | / | . | . | /
CC(C)Nc1ccc(Nc2ccnc3cc4ccccc4cc23)cc1 | 108.0 | . | . | . | . | /
O=C(Nc1ccc(Oc2ccc(Cl)cc2)c(Cl)c1)c1cc(I)cc(I)c1O | 100 | . | 103 | . | . | .
CCNC(=S)N1CCN(c2nc(-c3ccc(F)cc3)cs2)CC1 | . | . | . | . | . | .
CCOC(=O)c1cnc(-n2nc(C)cc2C)nc1Oc1ccc(C#N)cc1 | . | . | . | . | . | .
O=C(Nc1nnc(-c2ccccn2)o1)c1cccc(Cl)c1 | . | . | 83.3 | . | . | /
CCn1c2ccccc2c2cc(NC(=O)c3cccc([N+](=O)[O-])c3)ccc21 | 88 | . | . | . | . | .
Cc1ccc2[nH]c3nc(N/N=C/c4cccc(O)c4)nnc3c2c1 | 81 | . | . | . | . | .
COCCNC(=O)C[C@H]1CC[C@H]2[C@@H](COc3ccc(NC(=O)COC)cc3C(=O)N2C)O1 | / | / | / | / | . | .
COc1cc([N+](=O)[O-])cc(/C=N/NC(=O)c2cccnc2)c1O | . | . | 88 | . | . | .
Cc1cc(NC(c2cccnc2)c2ccc3cccnc3c2O)no1 (stereo not drawn) | / | . | . | . | / | .
COCCCNC(=O)c1cc2cc(Br)ccc2oc1=O | . | . | / | . | . | /
CNC[C@@H]1Oc2c(NC(=O)NC(C)C)cccc2C(=O)N(C)C[C@@H]1C | / | / | / | / | . | /
O=C1Nc2ccccc2/C1=C/C(=O)c1cccs1 | 83 | . | . | . | / | .
CCN1CCN(c2ccc(NC(=O)CCc3c(C)nc4c(-c5ccc(F)cc5)c(C)nn4c3C)cc2)CC1 | 81 | . | . | . | . | /
CC(C(=O)Nc1ccc(C#N)cc1)N(C)Cc1cccs1 (stereo not drawn) | . | . | . | . | . | .
CCOc1ccc(N=Nc2ccc(O)c3ncccc23)cc1 | 103 | . | 92 | . | . | .
